Type in all cases: functional
One test relates to CAKI-1. Nature of the test: In vitro inhibitory activity for human renal cancer cell line CAK-1 was determined. The essentials: (§1)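 NCI in vitro human tumour cell line panel screen. Growth inhibition is expressed as log GI₅₀ (M), the concentration reducing cell growth to 50% of controls. The mean is the average log GI₅₀ across all cell lines tested.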
For the next test, the system named is UO-31. Nature of the test: In vitro inhibitory activity for human renal cancer cell line UO-31 was determined. The essentials:
as §1

Test [1] in a line: Mean value (average log GI50) over all cell lines tested. The essentials:
as §1

For another test, the system named is Klebsiella pneumoniae. Nature of the test: In vitro antimicrobial activity against Klebsiella pneumoniae was determined. Put shortly: (§2)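 Broth microdilution MIC in nutrient broth with 1-5 × 10⁵ CFU/mL inoculum. Compounds were dissolved in 100% DMSO and serially diluted in DMSO, starting at 300 µM final with at most 1% DMSO. Plates were incubated at 37 °C for 20-72 h. MIC was read by visual turbidity or microscopy. Vehicle and reference controls were included, and tests were run in duplicate.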

Another test has as its system RXF 393. Kind of test: In vitro inhibitory activity for human renal cancer cell line RXF-393 was determined. The essentials:
as §1

Another test deals with Staphylococcus aureus. Nature of the test: In vitro antimicrobial activity against Staphylococcus aureus (methicillin-resistant) was determined. The essentials: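 MRSA in Mueller-Hinton broth at 1-5 × 10⁵ CFU/mL. Compound serial dilutions in 100% DMSO were added 1:100, giving a maximal test concentration of 300 µM and at most 1% DMSO. Plates were held 20-72 h at 37 °C. MIC (µM) was taken from visual turbidity or microscopic growth. Vehicle and reference-agent controls; run in duplicate.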

The subject of a further test is Enterococcus faecalis. Nature of the test: In vitro antimicrobial activity against Enterococcus faecalis (vancomycin-resistant) was determined. Put shortly:
(§3)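 Broth dilution in tryptic soy broth with 7% calf serum against clinical isolates (vancomycin-resistant E. faecalis; erythromycin/ampicillin-resistant S. pneumoniae) at 1-5 × 10⁵ CFU/mL. DMSO serial dilutions were added 1:100, giving a top concentration of 300 µM and at most 1% DMSO. Incubated 20-72 h at 37 °C. MIC (µM) read by visual turbidity or microscopy. Vehicle and reference controls; duplicate.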

The test system of a further test is Pseudomonas aeruginosa. Kind of test: In vitro antimicrobial activity against Pseudomonas aeruginosa was determined. Put shortly: as §2
The next test concerns Proteus vulgaris. Nature of the test: In vitro antimicrobial activity against Proteus vulgaris was determined. The essentials:
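MIC determined in Mueller-Hinton broth inoculated at 1-5 × 10⁵ CFU/mL. DMSO serial dilutions of compounds were used, with a top final concentration of 300 µM and DMSO at most 1%. Incubation was at 37 °C for 20-72 h. Growth was judged by turbidity or microscopy. Vehicle and reference controls were included, with duplicate assays.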

Test [2] can be described thus: In vitro antimicrobial activity against […] (erythromycin and ampicillin-resistant) was determined. Conditions: Streptococcus pneumoniae. Put shortly:
as §3

A short description of test [3]: In vitro antimicrobial activity against Mycobacterium ranae was determined. Put shortly:
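MIC determined in brain heart infusion broth containing 1-5 × 10⁵ CFU/mL. Compounds in DMSO were serially diluted, starting at 300 µM final with 1% DMSO maximum. Incubation was at 37 °C for 20-72 h, with visual turbidity or microscope read-out. Vehicle and reference controls were included, and assays were run in duplicate.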

The test system of a further test is Escherichia coli. Nature of the test: In vitro antimicrobial activity against Escherichia coli was determined. The essentials: as §2

We go through nine compounds from ChEMBL document CHEMBL1133085, “Synthesis, antibacterial, and cytotoxic evaluation of certain 7-substituted norfloxacin derivatives” (2000).

≈ marks a conversion by molar mass, not a printed value. Where only a bound is given, the exact number is not on record here.

With `C=C1CC(CN2CCN(c3cc4c(cc3F)c(=O)c(C(=O)O)cn4CC)CC2)(c2ccc(OC)cc2)OC1=O` (configuration not stated), the GI50 in the test on CAKI-1 was 5130 nM; with UO-31, 2750 nM. The Mean in [1] is on record as -5.19.
Regarding `CCn1cc(C(=O)O)c(=O)c2cc(F)c(N3CCN(C/C(C)=N/O)CC3)cc21`, the MIC came to 0.13 µM (≈ 0.0508 µg/mL) in the test with Klebsiella pneumoniae; 0.51 µM (≈ 0.199 µg/mL) in the test with Staphylococcus aureus; 30 µM (≈ 11.7 µg/mL) in the test on Enterococcus faecalis; 16 µM (≈ 6.25 µg/mL) against Pseudomonas aeruginosa; 2 µM (≈ 0.781 µg/mL) in the test on Proteus vulgaris; 30 µM (≈ 11.7 µg/mL) in [2]. Also, the MIC in test [3] came to 32 µM (≈ 12.5 µg/mL); with Escherichia coli, 0.51 µM (≈ 0.199 µg/mL). Moreover, the GI50 with CAKI-1 is > 100000 nM; with RXF 393, > 100000 nM; in the test with UO-31, 39800 nM. In addition, the Mean in [1] is listed as >-4.
For the compound `CCn1cc(C(=O)O)c(=O)c2cc(F)c(N3CCN(C/C(=N/O)c4ccccc4)CC3)cc21`, the MIC against Klebsiella pneumoniae is 0.22 µM (≈ 0.0995 µg/mL); against Staphylococcus aureus it was 0.44 µM (≈ 0.199 µg/mL); against Enterococcus faecalis, > 200 µM; in the test with Pseudomonas aeruginosa, 13.8 µM (≈ 6.24 µg/mL); against Proteus vulgaris, 3.45 µM (≈ 1.56 µg/mL); in test [2], > 200 µM. Further, the MIC in test [3] turned out to be 55.3 µM (≈ 25 µg/mL); in the test on Escherichia coli it was 0.86 µM (≈ 0.389 µg/mL). The values for the GI50 in the test on CAKI-1, in the test with RXF 393 and in the test on UO-31 were 32400 nM, 36300 nM and 309 nM, respectively. For the same compound, in test [1], the Mean is -4.53.
On to `CCn1cc(C(=O)O)c(=O)c2cc(F)c(N3CCN(CC(=O)c4ccc(OC)cc4)CC3)cc21`, for which the MIC is 0.053 µM (≈ 0.0248 µg/mL) in the test on Klebsiella pneumoniae; 6.7 µM (≈ 3.13 µg/mL) with Staphylococcus aureus; > 200 µM in the test with Enterococcus faecalis; 13.4 µM (≈ 6.26 µg/mL) in the test on Pseudomonas aeruginosa; 0.83 µM (≈ 0.388 µg/mL) against Proteus vulgaris; > 200 µM in test [2]. In addition, the MIC was > 200 µM in [3] and 0.83 µM (≈ 0.388 µg/mL) in the test on Escherichia coli.
With `C=C1CC(CN2CCN(c3cc4c(cc3F)c(=O)c(C(=O)O)cn4CC)CC2)(c2ccccc2)OC1=O` (configuration not stated), the MIC in the test with Klebsiella pneumoniae is 12.4 µM (≈ 6.27 µg/mL); against Staphylococcus aureus it was 1.54 µM (≈ 0.779 µg/mL); with Pseudomonas aeruginosa, > 200 µM; in the test on Proteus vulgaris, > 200 µM; in test [3], > 200 µM; against Escherichia coli it was 98.9 µM (≈ 50 µg/mL). Further, the GI50 in the test with CAKI-1 is 1860 nM; with UO-31, 1580 nM. Besides, in [1], the Mean is -5.47.
In the case of `CCn1cc(C(=O)O)c(=O)c2cc(F)c(N3CCN(C/C(=N/O)c4ccc(F)cc4)CC3)cc21`, the MIC in the test with Klebsiella pneumoniae was 0.21 µM (≈ 0.0988 µg/mL); in the test with Staphylococcus aureus it was 2.13 µM (≈ 1 µg/mL); against Enterococcus faecalis, > 200 µM; in the test on Pseudomonas aeruginosa, > 200 µM; in the test on Proteus vulgaris, 6.38 µM (≈ 3 µg/mL); in [2], > 200 µM. For the same compound, the minimum inhibitory concentration (MIC) in [3] was > 200 µM; with Escherichia coli, 6.38 µM (≈ 3 µg/mL). In addition, the GI50 in the test with CAKI-1 is 1910 nM; in the test with RXF 393 it was 170 nM; with UO-31 it was 132 nM. Besides, the Mean in test [1] is -4.67.
For `CCn1cc(C(=O)O)c(=O)c2cc(F)c(N3CCN(C/C(=N\O)c4ccc(Cl)cc4)CC3)cc21`, the MIC in the test with Klebsiella pneumoniae is 0.21 µM (≈ 0.102 µg/mL); in the test on Staphylococcus aureus, > 200 µM; against Enterococcus faecalis, > 200 µM; in the test on Pseudomonas aeruginosa it was > 200 µM; in the test on Proteus vulgaris, 6.16 µM (≈ 3 µg/mL); in test [2], > 200 µM. Further, the MIC in test [3] is > 200 µM; against Escherichia coli it was 6.16 µM (≈ 3 µg/mL). For the same compound, the results for the GI50 in the test on CAKI-1, in the test with RXF 393 and with UO-31 were 398 nM, 724 nM and 28.8 nM, respectively. Moreover, in test [1], the Mean was -5.03.
For the compound `CCn1cc(C(=O)O)c(=O)c2cc(F)c(N3CCN(C/C(=N\O)c4ccc(OC)cc4)CC3)cc21`, the MIC stood at 0.027 µM (≈ 0.013 µg/mL) against Klebsiella pneumoniae; 0.41 µM (≈ 0.198 µg/mL) against Staphylococcus aureus; 3.23 µM (≈ 1.56 µg/mL) in the test on Enterococcus faecalis; 25.9 µM (≈ 12.5 µg/mL) in the test with Pseudomonas aeruginosa; 3.23 µM (≈ 1.56 µg/mL) against Proteus vulgaris; 13 µM (≈ 6.27 µg/mL) in test [2]. Besides, the MIC is 104 µM (≈ 50.2 µg/mL) in test [3] and 1.62 µM (≈ 0.782 µg/mL) with Escherichia coli. For the same compound, the GI50 with CAKI-1 was 6920 nM; in the test on UO-31, 550 nM. The Mean in test [1] is on record as -4.5.
For the compound `CCn1cc(C(=O)O)c(=O)c2cc(F)c(N3CCNCC3)cc21` [NORFLOXACIN], the MIC worked out at 0.041 µM (≈ 0.0131 µg/mL) against Klebsiella pneumoniae; 4.89 µM (≈ 1.56 µg/mL) in the test with Staphylococcus aureus; 9.8 µM (≈ 3.13 µg/mL) with Enterococcus faecalis; 1.22 µM (≈ 0.39 µg/mL) in the test with Pseudomonas aeruginosa; 0.16 µM (≈ 0.0511 µg/mL) against Proteus vulgaris; 19.6 µM (≈ 6.26 µg/mL) in test [2]. For the same compound, the figures for the MIC (in test [3]; with Escherichia coli) were 9.8 µM (≈ 3.13 µg/mL) and 0.63 µM (≈ 0.201 µg/mL), respectively.

The GI50 is the concentration that inhibits growth by half. A high value points to less potent growth inhibition. The term MIC denotes the lowest concentration found to suppress growth.
